This sample holds only a part of the variants without activity.
B1: tRNA (parent)
chain: CUCUCGGUAGCCAAGUUGGUUUAAGGCGCAAGACUUUAAUUUAUCACUACGAAAUCUUGAGAUCGGGCGUUCGACUCGCCCCCGGGAGAUUUUUUCCUCGAGCAA

Variants of: B1
Assay: nonsense suppression (GFP-seq) (ratio to wild type); higher = more function; SUP4oc tRNA, yeast GFP reporter sort-seq
Summary of the method: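 Nonsense suppression (GFPSEQ) is the median GFP/RFP ratio of each sorting bin, weighted by the variant's estimated share of cells in that bin and expressed relative to the unmutated parent tRNA. Yeast strains carried genome-integrated variants of an ochre-suppressor tRNA from a library with ~3% random mutations, plus a galactose-driven GFP ochre reporter and RFP, and were grown in raffinose/galactose medium containing 80 mg/L adenine. Cells were sorted into GFP/RFP bins, each bin was Illumina-sequenced (phred ≥30), and variants were kept only with ≥100 reads and ≥30 cells.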

Variant | nonsense suppression
C12U U63G | 0.121
C12U U63A | 0.697
A14C C56G C72G G86A | ≤ 0.026
A14C U20G | ≤ 0.026
A14C C68U G88A | ≤ 0.026
A13C C80U | 0.179
C11U G78U | ≤ 0.026
A14C C29U | ≤ 0.026
C11U C56G G73C G78A C79G | ≤ 0.026
C12U A54C | 0.0512
C12U A54G | 0.0372
C12U A54U | 0.229
A14C C56A C81G | ≤ 0.026
C12U G61U | 0.248
C11U G84C A89C | ≤ 0.026
A13G C27A C29G A33U U76C G86U | ≤ 0.026
A13U C77U | 0.0452
C12A U35A C81G | ≤ 0.026
A13U C27U G85A | 0.22
C12G C68G G69U A89U | 0.0702
A14G C64A G65A | ≤ 0.026
A13U A33G | 0.194
A13U U22G | 1.06
A13G U17C A23C C75A G88A | ≤ 0.026

Variant | nonsense suppression
A14G U35C | ≤ 0.026
C11U C27G A74G | ≤ 0.026
A14G A87U | ≤ 0.026
A14U G15C A60C C79U | ≤ 0.026
A13U A24U | 0.863
A13U A24G | 0.96
C12A C77A G86U | ≤ 0.026
C12A G18U U70C G88U | ≤ 0.026
A13G C75A | 0.71
A13G C75U | 0.305
A13U G86A | 0.0315
A14G A31G | 0.0611
C12G U71G | 0.859
A13U A62C | 0.029
A13C C75U G85U | 0.333
A13U C27U | 0.209
A13G A33U U57A | ≤ 0.026
A13G A24U | 0.0411
A13G U35C U71C | ≤ 0.026
A13U G15A G73U | ≤ 0.026
C12U U16C G28A | 0.295
C12U U55C | 0.0665
A13C U35G U57C | ≤ 0.026
C11U U63G | 0.034

Variant | nonsense suppression
A13C U76A | 0.282
A13C C27U | 0.0494
A13C A30U G85A | 0.157
A13G A30G | 0.105
C11U C12A G88A | ≤ 0.026
A14C A31C U58C C72A U76C C77G | ≤ 0.026
C11U G18U U58G | ≤ 0.026
A13C U17G | 0.958
A13C A87C | 0.0539
A13C A87G | 0.127
A13U A24G G26C G32C A89C | ≤ 0.026
A13U C79A G84U | ≤ 0.026
A13G G85A | 0.214
C11U C29G | ≤ 0.026
A14U G18C C80U | ≤ 0.026
C12A G32C U57G | ≤ 0.026
C12U A23C U70C | ≤ 0.026
A13C C64U | 0.0428
C12G A33U | ≤ 0.026
A14U A33U C34G G59C | ≤ 0.026
A13U G28C | 0.227
A13C C29U | 0.806
C12U A60U | 0.723
C12U A60G | 0.406

Variant | nonsense suppression
C11U G32U G69C G85C | ≤ 0.026
A14C G59U | ≤ 0.026
C11U U55A G61C G88C | ≤ 0.026
A13C U57A G66A | ≤ 0.026
A13U A24G G61C | 0.0375
A13C U63C | 0.848
A13C U63A | 1.17
A13G G59U | ≤ 0.026
A13C C72U C81U | ≤ 0.026
C12A G78A | 0.045
C12U C75G | 1.23
A14G A30C G61C A74U | ≤ 0.026
A14U A24C | 0.0284
A13C G78A | 0.208
A13C U17G C82U | 0.142
C11U G61C A87U | ≤ 0.026
C12U U16G | 0.785
C12U U16C | 0.853
A13C G66C | ≤ 0.026
A13U C29U | 0.751
A13C A54G G73C | ≤ 0.026
C12U G18U A30C G84A A89C | ≤ 0.026
C12A G18U G66A U70C C77G C83U | ≤ 0.026
A13U C29U C81U | 0.0757

Variant | nonsense suppression
A13C A31U G61C | ≤ 0.026
C12A A89G | ≤ 0.026
C12U U20G | 0.455
C12U U20C | 0.177
C12U U70A | 0.048
A14C U16C G19A A23U C29U A30G C72G C82A | ≤ 0.026
A13G A87G | 0.14
A13U U16G C82U | 0.377
A13U C79U | 0.175
A13U U20A | 0.189
C12U C27U G61C | ≤ 0.026
A14C U71A | ≤ 0.026
C12U U55G U70G C83U | ≤ 0.026
A13U G69C | 0.0304
A13U G69A | 0.072
A13C A31C U76A | ≤ 0.026
A13C C68U | 0.836
C12U G88U | 0.0717
C12A G28C A31G U57G | ≤ 0.026
C12U C27U | 0.121
A13G C68U | 0.146
A13U U57A | 0.0273
A13G U20A | 0.0339
A13C G61A C75G | 0.761

Variant | nonsense suppression
C12G U17C U21G | ≤ 0.026
A13U U57A G65A | ≤ 0.026
C12G C27U | ≤ 0.026
A13G A54C G69U G86U | ≤ 0.026
A13U A30U | 0.0763
A14C A31U A33U | ≤ 0.026
A13G C80U | 0.0419
A14G A30G | 0.03
A14G A30U | 0.0337
C12U C79U | 0.205
C12U C64U | ≤ 0.026
C12U C64A | ≤ 0.026
C12U A13U | 0.626
C12U A13C | 0.2
C12U A13G | 0.153
C12U A30G | 0.363
C11U G85C A87G | ≤ 0.026
A14G A74C | ≤ 0.026
A14C U63G A87C | ≤ 0.026
A13U U21G | 0.763
A13U U21A | 0.803
C12G A14G A33G | ≤ 0.026
A13U U16A G85U | 0.173
A13U U16C U63G | 0.18

Variant | nonsense suppression
A13G G84C | ≤ 0.026
A13U U16G | 0.819
A13U U16A | 0.837
A13U C75U | 1.22
A13U C75A | 0.866
C12U A13U C79U | 0.0331
A13C U17G C75A | 1.1
C11U C68A U76C C83G | ≤ 0.026
A13C C72U | 0.23
A14C C68G | ≤ 0.026
A13C U57C | 0.0326
A13C U21C | 1.17
A13C U21A | 1.19
C12U G25A A74G | ≤ 0.026
A13C A14U | 0.206
C12U U17C | 0.212
C12U A24U | 0.118
A13U G59U C80G | ≤ 0.026
C12U U76G | 0.0906
C12U U76A | 0.244
C12U U76C | 0.818
C12A G61C G66C | ≤ 0.026
A13C G28C | 0.794
